Laboratory results published in ChEMBL document CHEMBL2380267, “Structural optimization, biological evaluation, and application of peptidomimetic prostate specific antigen inhibitors” (J Med Chem, 2013).
The source made the active and inactive calls. The rule behind the calls is not given here. Non-standard residues stand in square brackets, D forms with d. Residues, ends and D or L forms follow the SMILES beside them. *: point of attachment. X4 = CC1(C)[C@@H]2C[C@H]1[C@]1(C)OB([C@@H](CCCBr)N*)O[C@@H]1C2; dboroNva(5-Br) = OB(O)[C@@H](CCCBr)N*; dboroPhe = OB(O)[C@@H](Cc1ccccc1)N*; Benzoyl(4-I) = O=C(c1ccc(I)cc1)*; X2 = CC(C)C[C@@H](N*)B(O)O; Nle = CCCC[C@H](N)C(=O)O; Cbz = O=C(OCc1ccccc1)*; Ahx = NCCCCCC(=O)O

Tests used:
Kidney = experiment: Biodistribution in nude mouse kidney xenografted with human LNCAP cells expressing PSA at 230 to 580 uCi after 2 hrs by gamma counting analysis; type: ADME, organism-based; conditions: in vivo
Procedure, shortened: (§1)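 Single mice sacrificed at 2, 4 and 6 h (or 2 and 4 h). Liver, kidney, heart, brain, muscle and tumor weighed and gamma-counted. Counts corrected for background and decay; %ID/g calculated against 0.01 mL of dosing solution.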

Liver = experiment: Biodistribution in nude mouse liver xenografted with human LNCAP cells expressing PSA at 230 to 580 uCi after 2 hrs by gamma counting analysis; type: ADME, organism-based; conditions: in vivo; procedure, shortened: as §1
Mus musculus [1] = experiment: Biodistribution in tumor of nude mouse xenografted with human LNCAP cells expressing PSA at 230 to 580 uCi after 3 to 4 hrs by gamma counting analysis; type: ADME, organism-based, Neoplasm; conditions: in vivo; procedure, shortened: as §1
[2] = Half life in ip dosed mouse; type: ADME, organism-based; conditions: in vivo
Procedure, shortened: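 Four animals sacrificed per time point; plasma counts per second normalised to starting counts.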

[3] = Selectivity ratio of Ki for bovine pancreas chymotrypsin to Ki for human seminal fluid PSA
[4] = Inhibition of bovine pancreas chymotrypsin using Suc-AAPF-AMC as substrate measured for 30 mins by fluorescence assay; set-up: species or system Bos taurus
Procedure, shortened: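 Inhibitor added from DMSO stock; substrate added last and AMC fluorescence read immediately. Ki = 1/slope × 1/(1+[S]/Km), from V0/Vi−1 plotted against [I].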

[5] = target: T1, Prostate-specific antigen (Homo sapiens, UniProt P07288); experiment: Inhibition of PSA (unknown origin)
T1 sequence (P07288 whole entry): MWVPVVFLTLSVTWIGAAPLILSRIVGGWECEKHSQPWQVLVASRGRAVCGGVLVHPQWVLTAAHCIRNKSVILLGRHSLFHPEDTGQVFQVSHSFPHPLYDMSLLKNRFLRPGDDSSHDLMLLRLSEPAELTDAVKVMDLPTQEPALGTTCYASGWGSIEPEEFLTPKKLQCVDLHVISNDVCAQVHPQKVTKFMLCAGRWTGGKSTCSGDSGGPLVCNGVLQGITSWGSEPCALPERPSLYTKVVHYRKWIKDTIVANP

[6] = target: T1, Prostate-specific antigen; experiment: Inhibition of PSA (unknown origin) using Mu-SRKSQQY-AMC as substrate by fluorescence assay
Procedure, shortened: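 Inhibitor added from DMSO stock. AMC fluorescence (ex 370, em 465 nm) followed over 30 min in triplicate. Ki = 1/slope × 1/(1+[S]/Km), from V0/Vi−1 plotted against [I].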

[7] = Selectivity ratio of Ki for human seminal fluid PSA to Ki for bovine pancreas chymotrypsin
LNCaP [8] = experiment: Antitumor activity against human LNCAP cells expressing PSA xenografted in nude mouse assessed as tumor incident at 10 mg/kg, iv qd administered 5 days/week for 3 weeks measured after 3 weeks; type: functional, organism-based; set-up: dose 10 mg/kg
Procedure, shortened: (§2)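 Nude male mice (n = 10 per group) carrying subcutaneous PSA-producing LNCaP xenografts. Dosed 10 mg/kg iv once daily for three cycles of five consecutive days, compound in sterile saline; controls untreated. Tumor measured by caliper, volume = L × W × H × […]. Tumor size and body weight recorded twice per week.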

Mus musculus [9] = experiment: Inhibition of free PSA level in nude mouse serum xenografted with human LNCAP cells at 10 mg/kg, iv qd administered 5 days/week for 3 weeks measured 24 hrs post last dose by ELISA relative to control; type: functional
Procedure, shortened: (§3)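 LNCaP xenograft-bearing nude mice dosed 10 mg/kg iv (sterile saline) once daily, five consecutive days/week for three courses; controls untreated. Serum free and total PSA measured by ELISA 24 h after the last dose, also expressed per g tumor.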

LNCaP [10] = experiment: Antitumor activity against human LNCAP cells expressing PSA xenografted in nude mouse assessed as delay in tumor growth at 10 mg/kg, iv qd administered 5 days/week for 3 weeks measured after 2 weeks; type: functional, organism-based; set-up: dose 10 mg/kg; procedure, shortened: as §2
Mus musculus [11] = experiment: Inhibition of total PSA level in nude mouse serum xenografted with human LNCAP cells at 10 mg/kg, iv qd administered 5 days/week for 3 weeks measured 24 hrs post last dose by ELISA relative to control; type: functional; procedure, shortened: as §3
Mus musculus [12] = experiment: Toxicity in nude mouse xenografted with human LNCAP cells expressing PSA assessed as body weight loss at 10 mg/kg, iv qd measured 5 days/week for 3 weeks; type: organism-based; set-up: dose 10 mg/kg, route intravenous; conditions: in vivo; procedure, shortened: as §2

| Ratio Ki [3] | Ki [4] [µM] | SMILES | other results |
| --- | --- | --- | --- |
| – | – | CCCC[C@H](NC(=O)[C@H](CCC(N)=O)NC(=O)[C@H](CO)NC(=O)[C@H](Cc1ccccc1)NC(=O)CCCCCNC(=O)c1ccc([125I])cc1)C(=O)N[C@H](CCCBr)B1O[C@@H]2C[C@H]3C[C@H](C3(C)C)[C@]2(C)O1 | Drug uptake (Kidney): Active; Drug uptake (Liver): Active; Drug uptake (Mus musculus [1]): Active |
| – | – | CCCC[C@H](NC(=O)[C@H](CCC(N)=O)NC(=O)[C@H](CO)NC(=O)[C@H](Cc1ccccc1)NC(=O)CCCCCNC(=O)c1ccc([125I])cc1)C(=O)N[C@H](CCCBr)B(O)O | Drug uptake (Kidney): Active; Drug uptake (Liver): Active; Drug uptake (Mus musculus [1]): Active |
| – | – | CCCC[C@H](NC(=O)[C@H](CCC(N)=O)NC(=O)[C@H](CO)NC(=O)C[C@H](Cc1ccc2ccccc2c1)NC(=O)CCCCCNC(=O)c1ccc([125I])cc1)C(=O)N[C@H](Cc1ccccc1)B(O)O | Drug uptake (Kidney): Active; half-life [2]: 2.7 h; Drug uptake (Liver): Active; Drug uptake (Mus musculus [1]): Active |
| – | – | CCCC[C@H](NC(=O)[C@H](CCC(N)=O)NC(=O)[C@H](CO)NC(=O)[C@H](CO)NC(=O)CCCCCNC(=O)c1ccc([125I])cc1)C(=O)N[C@H](CCCBr)B(O)O | half-life [2]: 0.2 h |
| 4.94 | 0.506 | CCCC[C@H](NC(=O)[C@H](CCC(N)=O)NC(=O)[C@H](CO)NC(=O)C[C@H](Cc1ccc2ccccc2c1)NC(=O)CCCCCN)C(=O)N[C@H](CCCBr)B(O)O | – |
| 0.03 | 0.00721 | CCCC[C@H](NC(=O)[C@H](CCC(N)=O)NC(=O)[C@H](CO)NC(=O)C[C@H](Cc1ccc2ccccc2c1)NC(=O)CCCCCN)C(=O)N[C@H](Cc1ccccc1)B(O)O | – |
| 0.83 | 0.251 | CCCC[C@H](NC(=O)[C@H](CCC(N)=O)NC(=O)[C@H](CO)NC(=O)CCCCCN)C(=O)N[C@H](CCCBr)B(O)O | – |
| 0.17 | 0.00377 | CCCC[C@H](NC(=O)[C@H](CCC(N)=O)NC(=O)[C@H](CO)NC(=O)CCCCCN)C(=O)N[C@H](Cc1ccccc1)B(O)O | – |
| – | – | O=C(OCc1ccccc1)c1cccc(CC(=O)N2C(=O)[C@@H](Cc3ccc(O)cc3)[C@H]2C(=O)OCc2ccccc2)c1 | IC50 [5]: 0.226 µM |
| 0.11 | 0.0181 | CCCC[C@H](NC(=O)[C@H](CCCCN)NC(=O)[C@H](CO)NC(=O)[C@H](CO)NC(=O)OCc1ccccc1)C(=O)N[C@H](Cc1ccccc1)B(O)O (Cbz-SSK[Nle]-dboroPhe) | – |
| 8.13 | 0.197 | CCCC[C@H](NC(=O)[C@H](CCCCN)NC(=O)[C@H](CO)NC(=O)[C@H](CO)NC(=O)OCc1ccccc1)C(=O)N[C@H](CCCBr)B(O)O (Cbz-SSK[Nle]-{dboroNva(5-Br)}) | – |
| – | – | CC(C)C[C@H](NC(=O)[C@H](CCCCN)NC(=O)[C@H](CO)NC(=O)[C@@H](N)CO)C(=O)N[C@H](C=O)CCC(N)=O (H-SSKLQ-aldehyde) | Ki [6]: 45 µM |
| 0.12 | 0.0362 | CCCC[C@H](NC(=O)[C@H](CCC(N)=O)NC(=O)[C@H](CO)NC(=O)[C@H](C)NC(=O)CCCCCN)C(=O)N[C@H](Cc1ccccc1)B(O)O (H-[Ahx]ASQ[Nle]-dboroPhe) | – |
| 3.18 | 0.166 | CCCC[C@H](NC(=O)[C@H](CCC(N)=O)NC(=O)[C@H](CO)NC(=O)[C@H](C)NC(=O)CCCCCN)C(=O)N[C@H](CCCBr)B(O)O (H-[Ahx]ASQ[Nle]-{dboroNva(5-Br)}) | – |
| 6.77 | 0.496 | CCCC[C@H](NC(=O)[C@H](CCC(N)=O)NC(=O)[C@H](CO)NC(=O)[C@H](Cc1ccccc1)NC(=O)CCCCCN)C(=O)N[C@H](CCCBr)B1O[C@@H]2C[C@H]3C[C@H](C3(C)C)[C@]2(C)O1 (H-[Ahx]FSQ[Nle]-X4) | – |
| 0.002 | 0.000135 | CCCC[C@H](NC(=O)[C@H](CCC(N)=O)NC(=O)[C@H](CO)NC(=O)[C@H](Cc1ccccc1)NC(=O)CCCCCN)C(=O)N[C@H](Cc1ccccc1)B(O)O (H-[Ahx]FSQ[Nle]-dboroPhe) | Ratio Ki [7]: 450 |
| 8.03 | 0.581 | CCCC[C@H](NC(=O)[C@H](CCC(N)=O)NC(=O)[C@H](CO)NC(=O)[C@H](Cc1ccccc1)NC(=O)CCCCCN)C(=O)N[C@H](CCCBr)B(O)O (H-[Ahx]FSQ[Nle]-{dboroNva(5-Br)}) | Activity (LNCaP [8]): inactive; inhibition in vivo at 10 mg/kg (Mus musculus [9]): 23%; Activity (LNCaP [10]): Active; inhibition in vivo at 10 mg/kg (Mus musculus [11]): 40%; Activity (Mus musculus [12]): Non-toxic |
| 3.2 | 0.138 | CCCC[C@H](NC(=O)[C@H](CCC(N)=O)NC(=O)[C@H](CO)NC(=O)[C@H](CO)NC(=O)CCCCCN)C(=O)N[C@H](CC(C)C)B(O)O (H-[Ahx]SSQ[Nle]-X2) | – |
| 10.1 | 0.653 | CCCC[C@H](NC(=O)[C@H](CCC(N)=O)NC(=O)[C@H](CO)NC(=O)[C@H](Cc1ccccc1)NC(=O)CCCCCNC(=O)c1ccc(I)cc1)C(=O)N[C@H](CCCBr)B(O)O ({Benzoyl(4-I)-Ahx}-FSQ[Nle]-{dboroNva(5-Br)}) | – |
